Bioassay records (PubChem BioAssay)
SENP6 inh = inhibitors of human SENP6 protease; Q9GZR1; Recombinant SENP6 catalytic domain, aminoluciferin luminescence; inhibition, % at 10 µM; hit rate 1.8% among 330,000;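 active means inhibition above about 50% at the single tested dose, limit read from the data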
Target sequence (Q9GZR1 628-1112 limits assumed): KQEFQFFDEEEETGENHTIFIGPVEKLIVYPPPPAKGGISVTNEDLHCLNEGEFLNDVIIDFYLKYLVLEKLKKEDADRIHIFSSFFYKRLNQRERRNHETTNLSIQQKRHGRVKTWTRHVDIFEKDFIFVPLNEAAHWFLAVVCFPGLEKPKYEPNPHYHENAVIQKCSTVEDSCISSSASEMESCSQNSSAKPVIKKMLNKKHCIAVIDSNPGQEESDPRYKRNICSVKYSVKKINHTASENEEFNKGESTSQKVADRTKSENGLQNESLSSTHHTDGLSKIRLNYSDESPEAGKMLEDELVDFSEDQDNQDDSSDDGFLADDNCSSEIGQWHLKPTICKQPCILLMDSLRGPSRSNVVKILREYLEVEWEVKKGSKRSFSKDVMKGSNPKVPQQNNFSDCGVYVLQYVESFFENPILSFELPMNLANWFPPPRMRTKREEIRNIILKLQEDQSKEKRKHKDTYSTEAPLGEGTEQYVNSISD
SENP7 block = SENP7 protease inhibition; inhibition, % at 5 µM; recombinant SENP7, Z-RLRGG-aminoluciferin luminescence, 40 min; Q9BQF6; hit rate 1.5% among 330,000; AID 434973;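 active means inhibition above about 50% at the single test dose, limit read from the data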
SENP8 block-1 = blocks human SENP8 cleavage of Nedd8 substrate | recombinant SENP8, Nedd8 substrate fluorescence | hit rate 0.64% among 360,000 | Q96LD8 | inhibition, % at 20 µM; in the data active means inhibition mostly above about 40%, no sharp cut-off; inactive means mostly below about 27%
Target sequence (Q96LD8 whole entry, looked up): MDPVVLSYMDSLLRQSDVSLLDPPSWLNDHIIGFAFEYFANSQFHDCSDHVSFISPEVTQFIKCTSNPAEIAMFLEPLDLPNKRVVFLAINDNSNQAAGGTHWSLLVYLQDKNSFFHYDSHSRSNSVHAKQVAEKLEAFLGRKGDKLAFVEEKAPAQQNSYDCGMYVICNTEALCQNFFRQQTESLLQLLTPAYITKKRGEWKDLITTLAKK
SENP1 FRET inh = inhibitors of human SENP1 SUMO protease catalytic domain; inhibition, % at 10 µM; hit rate 0.21% among 360,000; recombinant SENP1 catalytic domain, CyPet-SUMO1-YPet FRET cleavage; Q9P0U3;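 active means inhibition at least 30% at 10 µM, raw YFP signal under a set limit, fluorescence ratio 0.5 to 1.5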
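Material – human SENP1 catalytic domain · Input – SENP1 enzyme, 20 pM final · Compound dosing – single concentration of 10 µM compound, 0.5% DMSO final · Timing – enzyme reaction for 50 min at room temperature, dark · Measured by – FRET fluorescence in CFP and YFP emission channels · Control set – no-enzyme wells low, DMSO-plus-enzyme wells high control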
SENP8 block-2 = inhibitors of human SENP8 protease | Q96LD8 | purified SENP8, Z-RLRGG-aminoluciferin cleavage, luminescence | inhibition, % at 10 µM | hit rate 1.2% among 330,000 | AID 2540; in the data active means inhibition above about 50%
Platelet DG rel = modulates dense granule release in human platelets; human platelet-rich plasma, SFLLRN dense granule ATP release, luminescence; inhibition, %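 (compounds screened at 7.5 µM in platelet-rich plasma)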; hit rate 0.22% among 300,000; AID 1663;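 active means mean replicate score, as percent of positive control, at or above 50; inconclusive means mean below 50 but at least one replicate at or above 50; inactive means mean and every replicate below 50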
SENP8 conf = confirmation of human SENP8 protease inhibitors; shares compounds with SENP7 block; Recombinant SENP8, Z-RLRGG-aminoluciferin luminescence, 60 min; inhibition, % at 12.5 µM; hit rate 40% among 6,200;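 active means mean inhibition across replicates above about 50%, limit read from the data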
SENP6 conf = confirmation of human SENP6 protease inhibitors; recombinant SENP6, Z-RLRGG-aminoluciferin luminescence; inhibition, % at 12.5 µM; shares compounds with SENP7 block; hit rate 58% among 6,200
SENP7 confirm = human SENP7 inhibition, confirmed; shares compounds with SENP7 block; recombinant SENP7, Z-RLRGG-aminoluciferin luminescence, 40 min; inhibition, % at 12.5 µM; hit rate 69% among 6,200; AID 488917
Casp3 select = inhibits human caspase-3 in SENP selectivity test. inhibition, % at 12.5 µM. shares compounds with SENP7 block. hit rate 60% among 6,200. purified caspase-3, Z-DEVD-aminoluciferin luminescence, 60 min;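 active means mean inhibition above about 50%, limit read from the data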
Luc interf = luminescence interference (SENP counter-screen); hit rate 39% among 6,200; shares compounds with SENP7 block; inhibition, % at 12.5 µM; Pre-incubated SENP8/Z-RLRGG-aminoluciferin, luciferase luminescence interference;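 active means mean inhibition above about 50% when retested at one dose, limit read from the data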
Numbers stand for hits; n = inactive; u = inconclusive; x = not tested or not shown. In the library only some 2.6% were active in any assay of this set; here they are far more common.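 How the source made its calls, unless noted: active means mean inhibition above about 50% in the one-dose retest (limit read from the data); inactive means the rest.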

SMILES | SENP6 inh | SENP7 block | SENP8 block-1 | SENP1 FRET inh | SENP8 block-2 | Platelet DG rel | SENP8 conf | SENP6 conf | SENP7 confirm | Casp3 select | Luc interf
COc1ccc(N(CC(=O)NC2CCCC2)C(=O)c2ccc(C)s2)c(OC)c1 | n | n | n | n | n | x | x | x | x | x | x
C/C(=N\NC(=O)c1cc2ccccc2cc1O)c1ccc(C)o1 | 84 | 63 | n | n | 68 | n | 80 | 78 | 95 | 90 | n
Cc1cccc(C)c1-n1nnnc1C1(C)CCC(=O)N1c1ccc(N2CCOCC2)cc1 (stereo not given) | x | x | n | n | x | x | x | x | x | x | x
Cc1[nH]n(C(N)=S)c(=O)c1N=Nc1cccc(Cl)c1 | 91 | 72 | n | n | 89 | n | n | n | n | n | n
CCOC(=O)Cc1csc(NC(=O)c2ccoc2C)n1 | 88 | 89 | n | n | 74 | n | 84 | 84 | 94 | 93 | 83
COc1ccc(-c2c(-c3ccc(OC)c(C)c3O)n[nH]c2C)cc1 | n | n | n | n | n | n | x | x | x | x | x
Cc1[nH]n(-c2ccc([N+](=O)[O-])cc2)c(=O)c1C=NCCN1CCN(C(=O)C(C)C)CC1 | 85 | 78 | n | n | 62 | n | n | n | n | n | n
COc1ccc(-n2nc3cc(N)c(Br)cc3n2)cc1 | 84.5 | 67.4 | n | n | 74.3 | n | n | 67.4 | 88.9 | n | n
CCOC(=O)Cn1c(=O)c(-c2ccccc2N)nc2ccccc21 | n | n | n | n | n | n | x | x | x | x | x
CCCC(=O)Nc1ccc(NC(=O)c2cc3ccccc3o2)c(OC)c1 | n | 54.5 | n | n | n | n | n | n | n | n | n
Cc1ncoc1C(=O)Nc1nccs1 | n | n | n | n | n | n | x | x | x | x | x
COc1ccc(C2=NCCn3nc4cc([N+](=O)[O-])ccc4c32)cc1 | n | n | n | n | n | n | x | x | x | x | x
CC(C)Oc1ccc2c(=O)c(-c3ccccc3)coc2c1 | 68 | 71 | n | n | 61 | n | n | n | 52 | n | n
CN1C(=O)C(CC(=O)O)S/C1=N\N=C\c1ccc(O)cc1O (stereo not given) | 61 | n | n | n | n | n | n | n | 74 | 80 | n
O=C1CC(/C=C/c2ccccc2)=Nc2ccccc2N1 | 67 | n | n | n | n | n | n | n | 56 | n | n
COc1ccsc1NC(=O)OCc1ccc(Cl)cc1 | 50.5 | n | n | n | n | n | 57.9 | 56.3 | 84.5 | 55.2 | 62.5
Cc1ccc(Nc2nc3nonc3[nH]c2=O)cc1 | n | 60 | n | n | 60 | n | 75 | 66 | 84 | 74 | 71
OC(c1ccc(Cl)cc1)c1ncc(-c2cccc(F)c2)[nH]1 (stereo not given) | x | x | n | n | x | x | x | x | x | x | x
CCOC(=O)N1CCc2c(sc(NC(=O)CN(CC)CC)c2C#N)C1 | n | n | n | n | n | n | x | x | x | x | x
Oc1ccccc1-c1cncn1Cc1ccccc1 | n | n | n | n | n | n | x | x | x | x | x
C/C(=N/NC(=O)c1cccs1)c1cccs1 | n | 62 | n | n | n | n | n | n | 70 | 63 | n
O=[N+]([O-])c1ccc(/C=C/c2ccc3cccc(O)c3n2)cc1 | n | 53 | n | n | n | n | n | n | n | n | n
N#CC(=C1CCCC1)c1nc(-c2ccccc2)cs1 | 77 | 65 | n | n | 65 | n | n | 64 | 88 | 54 | n
O=C(/C=C/c1cccs1)Nc1cccnc1 | n | n | n | n | n | n | x | x | x | x | x
CCCc1[nH]n(-c2nc3ccccc3s2)c(=O)c1C=NCCCN(CC)CC | 68 | n | n | n | n | n | n | n | n | 60 | 57
SMILES | SENP6 inh | SENP7 block | SENP8 block-1 | SENP1 FRET inh | SENP8 block-2 | Platelet DG rel | SENP8 conf | SENP6 conf | SENP7 confirm | Casp3 select | Luc interf
CCOC(=O)C1=CCN(S(=O)(=O)c2ccc(C)cc2)C1c1cccc(C)c1 (stereo not given) | x | x | n | n | x | x | x | x | x | x | x
CC(=O)c1ccc(NC2=C(N3CCOCC3)C(=O)c3ccccc3C2=O)cc1 | 53 | n | 59 | n | n | n | n | 56 | n | n | n
Cc1ccsc1C(=O)OCc1nnc(-c2ccccc2)o1 | 59 | 59 | n | n | 52 | x | 57 | 55 | 76 | 56 | 50
Cc1ccccc1OCc1nc2ccccc2n1C | n | 72 | n | n | 79 | n | n | 80 | 96 | 86 | 82
CCC(C)N(C(=O)c1csnn1)C(C(=O)NCc1ccc(F)cc1)c1ccccc1 (stereo not given) | n | n | n | n | n | n | x | x | x | x | x
Cc1c(C(=O)Oc2ccc(-c3cnc4ccccc4n3)cc2)cccc1[N+](=O)[O-] | n | n | n | n | n | n | x | x | x | x | x
COc1cccc(NC(=O)Nc2ccc3c(c2)OCO3)c1 | 72.6 | 78.9 | n | n | 54.7 | n | 54.3 | 50.7 | 83.5 | 74.0 | 70.8
CCc1sc(C(=O)Nc2nc(C)cs2)cc1C | 85 | 65 | n | n | 68 | n | 70 | 69 | 92 | 69 | 69
CC(=O)Oc1ccc2c(=O)c(Oc3ccccc3[N+](=O)[O-])coc2c1 | n | n | n | n | n | n | x | x | x | x | x
Cc1nc(C2COc3ccccc3O2)sc1C(=O)O (stereo not given) | 88.0 | 79.8 | n | n | 83.5 | n | 89.9 | 90.6 | 99.4 | 96.7 | 88.1
COc1ccc2oc(=O)c(C(=O)Nc3ccccc3O)cc2c1 | 77.4 | 94.5 | n | n | 74.9 | n | 61.4 | 77.9 | 93.9 | 74.5 | n
CCc1ccc(C(=O)COC(=O)c2nn(C)c(=O)c3ccccc23)cc1 | n | n | n | n | n | n | x | x | x | x | x
O=C1c2ccccc2CN1c1ccccc1 | n | n | n | n | n | n | x | x | x | x | x
CC1CCN(C(=O)c2[nH]cnc2C(=O)Nc2nccs2)CC1 | n | n | n | n | n | x | x | x | x | x | x
O=C(Nc1nnc(-c2ccncc2)o1)c1ccc(Br)s1 | n | n | n | n | n | n | x | x | x | x | x
Cc1cnc(NC(=O)c2cccs2)s1 | 69 | 57 | n | n | n | n | 62 | 60 | 86 | 84 | n
O=C(NN=C1CCCC1)c1n[nH]c2c1CCCC2 | 68 | n | n | n | n | n | 58 | 68 | 87 | 90 | 51
Cc1cc(C)cc(-c2nc(-c3ccncc3)no2)c1 | 74 | 61 | n | n | 66 | n | n | n | n | 50 | n
C#CCn1ccc(O)c(Cc2ccccc2)c1=O | n | n | n | n | n | n | x | x | x | x | x
